Results reported in ChEMBL document CHEMBL2046356, “Synthesis and evaluation of a set of para-substituted 4-phenylpiperidines and 4-phenylpiperazines as monoamine oxidase (MAO) inhibitors” (J Med Chem, 2012).
Activity calls are given as the source filed them. The rule behind the calls is not given here.

Columns and labels:
[1] = molecular target: T1, Amine oxidase [flavin-containing] A (Rattus norvegicus, UniProt P21396); experiment: Displacement of [3H]-Ro 41-1049 from MAO-A receptor in rat cerebral cortex; assay type: tissue-based
T1 sequence (P21396 whole entry): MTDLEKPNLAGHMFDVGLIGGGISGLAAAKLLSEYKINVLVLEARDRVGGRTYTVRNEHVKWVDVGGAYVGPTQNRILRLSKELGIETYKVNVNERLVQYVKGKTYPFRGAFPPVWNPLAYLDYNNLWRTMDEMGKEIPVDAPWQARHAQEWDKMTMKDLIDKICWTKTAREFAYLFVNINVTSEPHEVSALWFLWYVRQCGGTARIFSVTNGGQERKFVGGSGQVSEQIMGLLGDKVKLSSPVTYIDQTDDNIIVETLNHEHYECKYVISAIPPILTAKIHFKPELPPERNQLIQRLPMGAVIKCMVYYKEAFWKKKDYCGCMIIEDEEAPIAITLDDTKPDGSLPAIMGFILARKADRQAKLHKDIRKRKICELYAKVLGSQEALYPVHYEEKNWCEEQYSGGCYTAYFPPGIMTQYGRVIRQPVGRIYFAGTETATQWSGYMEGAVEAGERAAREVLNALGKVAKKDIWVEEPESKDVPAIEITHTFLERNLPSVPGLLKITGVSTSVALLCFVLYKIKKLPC

[2] = molecular target: T2, Amine oxidase [flavin-containing] B (Rattus norvegicus, UniProt P19643); experiment: Displacement of [3H]-Ro 16-6491 from MAO-B receptor in rat cerebral cortex; assay type: tissue-based
T2 sequence (P19643 whole entry): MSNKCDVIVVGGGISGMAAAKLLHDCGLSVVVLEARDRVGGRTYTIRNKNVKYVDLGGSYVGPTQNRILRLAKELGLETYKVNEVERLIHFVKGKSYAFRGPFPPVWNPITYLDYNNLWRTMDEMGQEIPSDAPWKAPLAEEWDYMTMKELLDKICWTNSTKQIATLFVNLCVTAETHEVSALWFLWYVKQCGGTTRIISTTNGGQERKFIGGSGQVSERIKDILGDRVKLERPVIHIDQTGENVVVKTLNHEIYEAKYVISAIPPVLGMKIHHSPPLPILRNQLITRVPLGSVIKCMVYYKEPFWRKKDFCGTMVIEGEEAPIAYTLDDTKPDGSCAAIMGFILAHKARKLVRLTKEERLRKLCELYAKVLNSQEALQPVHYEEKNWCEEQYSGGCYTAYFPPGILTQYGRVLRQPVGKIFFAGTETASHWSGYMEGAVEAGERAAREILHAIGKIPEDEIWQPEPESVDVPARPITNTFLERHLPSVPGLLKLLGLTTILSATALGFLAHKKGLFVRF

[3] = test system: Rattus norvegicus; experiment: Decrease in DOPAC level in Sprague-Dawley rat striatum at 100 umol/kg, sc measured after 1 hr compound administration; assay type: functional; set-up: scale not given: the % may be the effect or the level left
In short: (§1)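 Compounds were given to freely moving rats. Brain tissue was taken post-mortem, and striatal levels of each monoamine and its metabolites were quantified.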

[4] = test system: Rattus norvegicus; experiment: Increase in 3-MT level in Sprague-Dawley rat striatum at 100 umol/kg, sc measured after 1 hr compound administration; assay type: functional; in short: as §1
[5] = test system: Rattus norvegicus; experiment: Decrease in DOPAC level in Sprague-Dawley rat striatum at 5.3 umol/kg, sc measured after 1 hr compound administration; assay type: functional; set-up: scale not given: the % may be the effect or the level left; in short: as §1
[6] = test system: Rattus norvegicus; experiment: Decrease in DOPAC level in Sprague-Dawley rat striatum at 53 umol/kg, sc measured after 1 hr compound administration; assay type: functional; set-up: scale not given: the % may be the effect or the level left; in short: as §1
[7] = test system: Rattus norvegicus; experiment: Increase in 3-MT level in Sprague-Dawley rat striatum at 5.3 umol/kg, sc measured after 1 hr compound administration; assay type: functional; in short: as §1
[8] = test system: Rattus norvegicus; experiment: Increase in 3-MT level in Sprague-Dawley rat striatum at 53 umol/kg, sc measured after 1 hr compound administration; assay type: functional; in short: as §1
[9] = test system: Rattus norvegicus; experiment: Decrease in DOPAC level in Sprague-Dawley rat brain at 50 umol/kg, sc measured by microdialysis; assay type: functional, organism-based
[10] = test system: Rattus norvegicus; experiment: Increase in 3-MT level in Sprague-Dawley rat brain at 50 umol/kg, sc measured by microdialysis; assay type: functional, organism-based
[11] = test system: Rattus norvegicus; experiment: Decrease in homovanillic acid level in Sprague-Dawley rat brain at 50 umol/kg, sc measured by microdialysis; assay type: functional, organism-based
[12] = test system: Rattus norvegicus; experiment: Decrease in DOPAC level in Sprague-Dawley rat striatum at 37 umol/kg, sc measured after 1 hr compound administration; assay type: functional; set-up: scale not given: the % may be the effect or the level left
In short: (§2)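 Unrestrained rats were dosed, and post-mortem striatal brain tissue was then analysed. Each monoamine and its metabolites (DOPAC, 3-MT) were quantified in the tissue.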

[13] = test system: Rattus norvegicus; experiment: Increase in 3-MT level in Sprague-Dawley rat striatum at 37 umol/kg, sc measured after 1 hr compound administration; assay type: functional; in short: as §2

Row | SMILES | Ki [1] | Ki [2] | Activity [3] | Activity [4] | also measured
1 | CCCN1CCN(c2ccc(OS(=O)(=O)C(F)(F)F)cc2)CC1 | 17 µM | 0.0331 µM | 121% | 120% | –
2 | CCCN1CCC(c2ccc(C#N)cc2)CC1 | 93.3 µM | 589 µM | 105% | 115% | –
3 | C#CCN(C)[C@H](C)Cc1ccccc1 [SELEGILINE] | – | – | – | – | Activity [5]: 83%; Activity [6]: 37%; Activity [7]: 110%; Activity [8]: 145%
4 | CCCCOc1ccc(C2CCN(CCC)CC2)cc1 | 0.372 µM | 1.58 µM | 40% | 150% | Activity [9]: Active; Activity [10]: Active; Activity [11]: Active
5 | CCCN1CCC(c2ccc(C(F)(F)F)cc2)CC1 | 6.92 µM | 12.9 µM | 86% | 100% | –
6 | O=C(NCCN1CCOCC1)c1ccc(Cl)cc1 [MOCLOBEMIDE] | – | > 100 µM | – | – | Activity [12]: 18%; Activity [13]: 400%
7 | CCCN1CCC(c2ccc(Cl)cc2)CC1 | 1.51 µM | 38 µM | 68% | 130% | –
8 | CCCN1CCC(c2ccc(S(C)(=O)=O)cc2)CC1 | 589 µM | 589 µM | 100% | 100% | –
9 | CCCN1CCC(c2ccc(OC)cc2)CC1 | 0.24 µM | 219 µM | 22% | 260% | –
10 | CCCN1CCN(c2ccccc2)CC1 | 46.8 µM | – | 180% | 100% | –
11 | CCCN1CCC(c2ccc(N3CCOCC3)cc2)CC1 | 1.2 µM | 12.9 µM | 38% | 160% | –
12 | CCCN1CCN(c2ccc(OC)cc2)CC1 | 1.41 µM | 589 µM | 71% | 135% | –
13 | CCCN1CCC(c2ccccc2)CC1 | 9.77 µM | – | 130% | 100% | –
